PRMT1 FP inh: PRMT1 (human) inhibition, primary screen; AID 652257; Q99873; inhibition, % at 2.79 µM; actives 1.3% (n = 370,000); recombinant PRMT1, activity-based probe fluorescence polarization;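 active = inhibition above about 21% made by adding two undisclosed values, limit read from the data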
ABHD4 inh: inhibits mouse alpha/beta hydrolase domain 4; purified mABHD4, FP-Rh probe fluorescence polarization; inhibition, % at 8.92 µM; actives 0.54% (n = 370,000);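 active = inhibition exceeding the mean over every tested compound plus 3 SD, cut at about 30% in these data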
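system = mouse ABHD4 enzyme, wild type | medium = HEPES pH 7.0, NaCl, Pluronic buffer | also added = FP-Rh probe | incubation = Enzyme–compound pre-incubation 45 min, then probe 60 min, both 25 °C | technique = fluorescence polarization, excitation 525 nm, emission 598 nm, BODIPY TMR filters | controls = S159A mutant high control, sample median low control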
TCR CD3 inh: human TCR-CD3 binding inhibition. actives 0.37% (n = 360,000). inhibition, % at 9.4 µM. AID 651800. TAMRA-labeled TCR probe fluorescence, biochemical;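 also: recombinant mutant TCR 2C K166C tagged with TAMRA read by polarization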
rCAG binder: r(CAG) repeat RNA binding; TO-PRO-1 dye displacement fluorescence; inhibition, % at 3 µM; actives 1.3% (n = 370,000); AID 651821;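 active = inhibition above the plate cutoff, the mean of all test compounds on that plate plus 3 SD, cut at about 35% in these data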;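 also: higher means more dye released from RNA so lower well fluorescence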
SIAE inh: blocks human sialic acid acetylesterase. inhibition, % at 9.66 µM. AID 1053197. actives 0.69% (n = 370,000). Q9HAT2. SIAE FP-Rh probe binding, fluorescence polarization;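 active = inhibition above a cutoff: mean of compounds within the control limits plus 3 SD of those, cut at about 17% in these data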
Target sequence (Q9HAT2 whole entry, looked up): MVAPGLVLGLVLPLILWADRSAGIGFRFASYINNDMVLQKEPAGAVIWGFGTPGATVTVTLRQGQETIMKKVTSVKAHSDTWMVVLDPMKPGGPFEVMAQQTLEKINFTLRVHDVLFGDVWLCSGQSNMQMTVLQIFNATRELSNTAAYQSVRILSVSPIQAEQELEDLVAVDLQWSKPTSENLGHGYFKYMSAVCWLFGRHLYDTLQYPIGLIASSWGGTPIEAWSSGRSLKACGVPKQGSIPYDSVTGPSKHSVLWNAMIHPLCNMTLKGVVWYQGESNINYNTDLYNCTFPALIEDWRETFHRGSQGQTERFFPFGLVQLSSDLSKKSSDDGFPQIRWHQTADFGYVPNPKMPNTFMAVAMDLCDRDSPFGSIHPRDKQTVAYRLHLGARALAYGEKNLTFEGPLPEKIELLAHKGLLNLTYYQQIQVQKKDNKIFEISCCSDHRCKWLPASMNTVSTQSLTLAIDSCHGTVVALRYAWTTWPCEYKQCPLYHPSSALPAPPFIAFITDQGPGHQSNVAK
BSA TAMRA ctr: interferes with TAMRA-BSA probe, flagging TCR-CD3 hits. shares compounds with TCR CD3 inh. TAMRA-labeled BSA probe fluorescence counterscreen. inhibition, % at 9.4 µM. actives 10% (n = 1,200); in the data active = inhibition above about 23%
TCR-CD3 conf: confirmation of human TCR-CD3 interaction inhibitors | inhibition, % at 9.4 µM | TAMRA-labeled TCR probe fluorescence binding assay | actives 48% (n = 1,200) | shares compounds with TCR CD3 inh | AID 652036
rCAG bind conf: r(CAG) RNA repeat binding, confirmation. actives 70% (n = 4,300). TO-PRO-1 dye displacement fluorescence. shares compounds with rCAG binder. inhibition, % at 3 µM;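 active = inhibition above a per-plate cutoff, the mean inhibition of sample wells plus 3 SD, cut at about 35% in these data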;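 also: loss of TO-PRO-1 fluorescence as compound displaces dye from 1x1 AA loop RNA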
DNA CAG counter: disrupts DNA CAG TO-PRO-1 complex, flagging rCAG hits. shares compounds with rCAG binder. inhibition, % at 3 µM. d(CAG) DNA oligo TO-PRO-1 dye displacement, fluorescence. actives 94% (n = 4,300). AID 652068;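 active = inhibition above its plate's cutoff, the mean test-well inhibition plus 3 SD, cut at about 4.8% in these data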;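 also: hits displace the dye from DNA and so lower well fluorescence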
PRMT1 inh conf: PRMT1 (human) inhibition, FP confirmation | inhibition, % at 2.79 µM | recombinant His-PRMT1, activity-based probe fluorescence polarization | actives 42% (n = 3,300) | shares compounds with PRMT1 FP inh | AID 687036;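 active = mean inhibition across replicates above the hit cutoff derived for the earlier primary screen, cut at about 22% in these data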
mABHD4 conf: ABHD4 (mouse) inhibition, FP confirmation; shares compounds with ABHD4 inh; actives 55% (n = 1,800); purified mABHD4, FP-Rh probe fluorescence polarization; inhibition, % at 8.92 µM; AID 720658;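 active = mean inhibition across replicates above the hit cutoff set in the primary screen, cut at about 30% in these data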
Large screens that a line does not name were inactive (follow-up assays come after a bar, where shown). The list is not random: actives were taken first. Their share in the collection is about 3.3%. Rule as the data show it, unless noted: active = inhibition above about 19%; inactive = the rest.

Cc1c(Br)c(=O)oc2c(Br)c(O)c(O)cc12	PRMT1 FP inh 29.4, ABHD4 inh 50.7, TCR CD3 inh 25.0 | BSA TAMRA ctr inactive | TCR-CD3 conf inactive | PRMT1 inh conf 35.4 | mABHD4 conf 53.1
O=C(O)c1ccc(NC(=O)c2ccc3c(c2)C(=O)N(c2ccccc2)C3=O)cc1	none
O=C1NC(=S)NC1=Cc1ccco1	PRMT1 FP inh 63.8, ABHD4 inh 32.6, TCR CD3 inh 24.1 | BSA TAMRA ctr inactive | TCR-CD3 conf 21.2 | PRMT1 inh conf inactive | mABHD4 conf inactive
O=[N+]([O-])c1ccccc1NC(=S)N/N=C/c1ccc(O)c(O)c1	ABHD4 inh 51.2, TCR CD3 inh 20.0, rCAG binder 36.7 | BSA TAMRA ctr inactive | TCR-CD3 conf 19.6 | rCAG bind conf 43.3 | DNA CAG counter 22.7 | mABHD4 conf 36.0
O=C(Nc1nc2c(Cl)ccc(Cl)c2s1)C1CC1	none
CN1/C(=C\C(=O)Nc2ccc(F)cc2)C(C)(C)c2ccccc21	none
O=C1c2ccc3c4c(ccc(c24)C(=O)N1CCCCO)C(=O)N(CCCCO)C3=O	ABHD4 inh 37.9, TCR CD3 inh 33.5 | BSA TAMRA ctr 40.0 | TCR-CD3 conf 25.5 | mABHD4 conf inactive
CCOC(=O)C1(C)C=C(Nc2ccc(O)cc2)C(=O)N1c1ccc(O)cc1 (stereo unspecified)	PRMT1 FP inh 32.5, ABHD4 inh 75.6, TCR CD3 inh 40.3 | BSA TAMRA ctr inactive | TCR-CD3 conf inactive | mABHD4 conf inactive
C/C(=N\NC(=O)c1ccccc1O)C1C(=O)c2ccccc2C1=O	ABHD4 inh 45.7, TCR CD3 inh 33.1, rCAG binder 71.8 | BSA TAMRA ctr inactive | TCR-CD3 conf 41.7 | rCAG bind conf 64.4 | DNA CAG counter 17.7 | mABHD4 conf 63.8
O=[N+]([O-])c1ccc2nc(CNc3nc(N4CCOCC4)nc4c3ncn4-c3ccsc3)[nH]c2c1	none (no result: TCR CD3 inh, rCAG binder)
Nc1ccc(N=Nc2ccccc2O)c(N)c1	ABHD4 inh 38.7, TCR CD3 inh 20.6 | BSA TAMRA ctr inactive | TCR-CD3 conf inactive | mABHD4 conf 40.1
O=c1cc(Br)c(O)c(Br)cc1Br	PRMT1 FP inh 34.9, ABHD4 inh 31.2, TCR CD3 inh 20.8 | BSA TAMRA ctr inactive | TCR-CD3 conf inactive | PRMT1 inh conf 39.4 | mABHD4 conf inactive
CC(c1c[nH]c2ccccc12)c1c[nH]c2ccc(Br)cc12 (stereo unspecified)	none (no result: TCR CD3 inh)
O=C(O)c1ccccc1NS(=O)(=O)c1ccc(N/N=C/c2ccc(O)c(O)c2)c([N+](=O)[O-])c1	PRMT1 FP inh 32.8, ABHD4 inh 81.2, TCR CD3 inh 18.9, rCAG binder 92.5 | BSA TAMRA ctr inactive | TCR-CD3 conf 42.9 | rCAG bind conf 90.6 | DNA CAG counter 70.0 | PRMT1 inh conf 39.9 | mABHD4 conf 99.9
Cc1cc(C(=O)N/N=C/c2cc(Cl)cc([N+](=O)[O-])c2O)c2ccccc2n1	ABHD4 inh 32.1, TCR CD3 inh 36.0, rCAG binder 56.2 | BSA TAMRA ctr inactive | TCR-CD3 conf 38.8 | rCAG bind conf 52.9 | DNA CAG counter 16.3 | mABHD4 conf 36.6
Cc1cnc(NC(=O)CSc2ccccc2)s1	none
CN(c1ccccc1)S(=O)(=O)c1ccc(NC(=O)CC(=O)c2ccccc2)cc1	ABHD4 inh 32.4, TCR CD3 inh 56.2 | BSA TAMRA ctr inactive | TCR-CD3 conf inactive | mABHD4 conf inactive
CCOC(=O)[C@@H](C)N1[C@@H](C)[C@H](c2ccccc2)Oc2ccc(Cl)cc2S1(=O)=O	none

Source: PubChem BioAssay (The Scripps Research Institute Molecular Screening Center)
